# Experimental data from the array DNA melting data of Ke et al. (doi:10.1101/2024.01.08.574731).
# Tests used:
# [1] = melting temperature; fluorescence melt of hairpins on a sequencing array, two-state fit, raised by 9.35 °C to match UV melts; details: sodium 0.088 M
# In short: (§1)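 Folding enthalpy and melting temperature come from bootstrapped two-state fits to Cy3 fluorescence of library hairpins carrying annealed Cy3 and quencher oligos on a sequenced MiSeq flow cell. Imaging was done in 50 mM Na-HEPES pH 8.0, 25 mM NaCl, stepping by 2.5 °C up to 60 °C, and signals were normalised to pre-quench Cy3 and to control constructs. Results of four replicates were combined by inverse variance, and fitted temperatures were raised by 9.35 °C to match UV melts.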
# [2] = folding enthalpy; higher = less favourable; fluorescence melt of hairpins on a sequencing array, two-state fit; details: sodium 0.088 M
# In short: as §1
Sequence,Tm [1] [°C],folding enthalpy [2] [kJ/mol]
GTACCGGGAAACCGGTGC (.(((((....))))).),57.1,-79.8
GTACCGTCGAAAGACTAC (((..(((....)))))),25.7,-37.2
GTACCTGGAAACAGGTGC (.(((((....))))).),52.4,-118
GTACGACCGAAAGGTTAC (((..(((....)))))),19.8,-37.3
GTACGCGAAAGCGAGTAC ((((((....)))..))),41.1,-57.9
GTACGCGAAAGCGCATAC ((((((....)))..))),22.5,-23.3
GTACGCGGAAACGCACAC ((..(((....)))..)),33.1,-57.9
GTACGCGGAAACGCATAC (((.(((....))).))),39.9,-82.1
GTACGCGGAAACGTGTAC ((((.((....)).)))),54.6,-118
GTACGGCGAAAGCCCTAC (((.(((....))).))),35.9,-52.4
GTACGGCGAAAGCCTAC (((.(((....)))))),44.4,-62.3
GTACGGGAAACCGTAC ((((((....)))))),63.2,-117
GTACGGGGAAACTCGTGC (.(((.(....).))).),39.6,-115
GTACGTGAAAACGTAC ((((((....)))))),59.5,-155
GTACTAGCGAAAGCTTAC (((..(((....)))))),28.2,-40.7
GTACTCCGAAAGGACTAC (((.(((....))).))),33.2,-58.8
GTACTCGAAAGAGCGTAC ((((((....)))..))),28.5,-44.9
GTACTCTCGAAAGAGTAC (((..(((....)))))),52.5,-154
GTACTGGGAAACCAGTAC (((((((....))))))),58.5,-154
GTACTGGGAAACCGGTAC ((((.((....)).)))),50.1,-148
GTACTTGCGAAAGCATAC (((..(((....)))))),30.2,-37.7
GTAGAAACGAAAGTTTAC (((..(((....)))))),27.4,-66.3
GTAGAAGGAAACTTCTAC (((((((....))))))),51.4,-167

Sequence,Tm [1] [°C],folding enthalpy [2] [kJ/mol]
GTAGACGAAAGTCAATAC ((((((....)))..))),27.6,-56.4
GTAGACGAAAGTCATAC ((((((....))).))),39.9,-53.3
GTAGACGAAAGTCCCTAC ((((((....)))..))),19.7,-31.4
GTAGACGAAAGTCGCTAC ((((((....)))..))),40.5,-45.3
GTAGACGAAAGTCTTAC ((((((....))).))),38.6,-61.2
GTAGAGGGAAACCTCCAC ((.((((....)))).)),31.2,-69.8
GTAGATGGAAACATCTGC (.(((((....))))).),45.6,-86.9
GTAGCACGAAAGTGATAC (((.(((....))).))),58.4,-163
GTAGCACGAAAGTGTAC (((.(((....)))))),40.4,-59.4
GTAGCGCGAAAGCGTAC (((.(((....)))))),44,-45.1
GTAGGAGCGAAAGCTTAC (((..(((....)))))),31.2,-46.7
GTAGGCGAAAGCCAGTAC ((((((....)))..))),27.4,-34.2
GTAGGCGAAAGCCTCTAC ((((((....)))..))),36.4,-37.1
GTAGGCGGAAACGCTTAC (((.(((....))).))),48.2,-96.5
GTAGGGCGAAAGCCTAC (((.(((....)))))),51.8,-58.9
GTAGGGGGAAACCCTTGC (.(.(((....))).).),31.9,-55.1
GTAGGGGGAAACTCCTAC (((((.(....).))))),47.2,-119
GTAGGTCGAAAGACGTAC (((.(((....))).))),51.7,-152
GTAGGTGCGAAAGCATAC (((..(((....)))))),31.1,-34.6
GTAGGTGGAAACACTTGC (.(.(((....))).).),31.7,-60
GTAGGTGGAAACGCTTAC (((.(.(....).).))),31.4,-96.2
GTAGGTGGAAACGTCTAC ((((..(....)..)))),28.8,-70.2
GTAGTAGAAATACTAC ((((((....)))))),43.1,-109

Sequence,Tm [1] [°C],folding enthalpy [2] [kJ/mol]
GTAGTCCCGAAAGGGTAC (((..(((....)))))),31.5,-45
GTAGTCCGAAAGGAATAC (((.(((....))).))),49.7,-157
GTAGTCGAAAGACACTAC ((((((....)))..))),39.6,-82.5
GTAGTCGAAAGACAGTAC ((((((....)))..))),27.2,-52.2
GTAGTCGAAAGACCTAC ((((((....))).))),36.8,-79.1
GTAGTCGAAAGACGATAC ((((((....)))..))),35.6,-54.3
GTAGTCGAAAGACTTAC ((((((....))).))),39.9,-55.1
GTAGTCGAAAGACTTTAC ((((((....)))..))),29.5,-57.4
GTAGTGCGAAAGCAATAC (((.(((....))).))),53.9,-117
GTAGTGGGAAACCACTAC (((((((....))))))),63.4,-127
GTAGTGGGAAACTGCTAC ((((..(....)..)))),36.8,-98.1
GTAGTTCCGAAAGGATAC (((..(((....)))))),27.7,-48.6
GTATAACGAAAGTTGTAC (((.(((....))).))),45.5,-119
GTATAACGAAAGTTTAC (((.(((....)))))),30.4,-70.4
GTATACGAAAGTAGCTAC ((((((....)))..))),24.4,-36.3
GTATACGAAAGTATAC ((((((....)))))),54.2,-119
GTATACGGAAACGTATGC (.(((((....))))).),46.4,-102
GTATAGCCGAAAGGCTAC (((..(((....)))))),36.4,-33.2
GTATAGCGAAAGCTTAC (((.(((....)))))),39.2,-53.6
GTATAGCGAAAGCTTTAC (((.(((....))).))),40.9,-92
GTATAGGGAAACCTGTAC (((.(((....))).))),39.2,-127
GTATAGTCGAAAGACTAC (((..(((....)))))),32.6,-49.6
